# S100A4 MyoIIA = blocks human S100A4 binding to myosin IIA peptide. AID 652163. 0.14% of 360,000 active. inhibition, % at 10.7 µM. S100A4/TAMRA-MyoIIA peptide fluorescence polarization. P26447;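 active = mean inhibition of at least 70% across replicates, with every replicate also reaching that level; inconclusive = mean inhibition reaches 70% but some replicates fall short; inactive = mean inhibition below 70%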
# Target sequence (P26447 whole entry, looked up): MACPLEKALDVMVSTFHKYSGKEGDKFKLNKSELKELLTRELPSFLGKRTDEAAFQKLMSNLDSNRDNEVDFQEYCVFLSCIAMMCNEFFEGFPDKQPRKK
#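 Compound dosing: one dose per compound; test system: human S100A4 monomer with TAMRA-labelled myosin IIA peptide; probe or stimulus: TAMRA-labelled myosin IIA heavy-chain peptide probe, 5 nM; medium: HEPES buffer with Ca2+, pH 7.2; schedule: 5 min incubation before reading; benchmarks: neutral control DMSO, positive control TFP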
# E-selectin induc = induces E-selectin expression in human endothelial cells; HUVEC E-selectin immunofluorescence imaging; normalized: neutral wells 0, TNF-alpha wells 100; AID 686992; activation, % at 7.58 µM; 0.37% of 260,000 active; P16581;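 active = mean E-selectin-positive cell signal at least 10% of the positive control, reached in at least 60% of replicates, without over 20% cell loss; inconclusive = no rule given, readout overlaps actives, possibly toxicity-flagged; inactive = the rest, including those meeting only one limit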
#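 Test system: HUVEC | Signal: Immunofluorescence imaging | Read-out: Percent E-selectin-positive cells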
# Xi reactivation = reactivates the inactive X chromosome in mouse fibroblasts. activation, % at 7.58 µM. XiGFP mouse fibroblasts, % GFP-positive cells imaging, 3 d; cells co-treated with 5-aza-dC sensitizer; scaled so ellipticine positive control = 100%. AID 743238. 0.055% of 360,000 active;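 active = mean normalized replicate activation at least 10% and every replicate at or above 10%; inconclusive = only one of the two criteria met; inactive = mean below 10% and not all replicates reach 10%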;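 also: 0% = median of on-plate neutral control wells and 100% = ellipticine 6 µM median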
#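 Material: SV40-immortalized XiGFP fibroblast cells, line 68-5-11 | Buffer or medium: DMEM containing 5-aza-dC | Dosing: One concentration, pinned | Times: 3 d treatment, 15 min room-temperature fixation | Controls: Ellipticine 6 µM positive control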
# DENV2 CPE rescue = protects cells from dengue virus 2 cytopathic effect; DENV2-infected cells, cytopathic effect rescue, plate reader; CPE inhibition, % at 9.99 µM; 1.7% of 350,000 active; AID 651640; in the data active = CPE inhibition above about 20%, passing the limit was not always enough; inconclusive = no clear call, values can overlap the other calls; tested in BHK-21 cells;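 also: 0% = median of neutral control wells and 100% = median of positive control wells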
# * marks the source's active call; other numbers are inactive results; ? = inconclusive; nt = not tested or not shown; + = active, no number. Sampled rows, rich in hits. Any-hit rate of the full collection: about 2%.
SMILES,S100A4 MyoIIA,E-selectin induc,Xi reactivation,DENV2 CPE rescue
COc1cc(N)c(Cl)cc1C(=O)OCC(=O)NCc1cccs1,4,73*,0,13
CCC(=O)Nc1ccc2c(c1)C(=O)N(C)C[C@@H](OC)[C@H](C)CN(C(C)=O)[C@@H](C)CO2,-6,0,0,29*
COc1ccccc1NS(=O)(=O)c1c(C)[nH]c(C)c1C(=O)N1CCCC1,-6,50*,0,-1
CN(Cc1ccccc1)C(=O)c1ccc(NC(=O)Cc2cccc(NC(=O)C3CCCN(C(=O)CCc4ccccc4)C3)c2)cc1 (stereo not drawn),-5,1,0,-3
CO[C@@H]1CN(C)C(=O)c2ccc(NC(=O)Nc3cccc(Cl)c3)cc2OC[C@H](C)N(C(=O)Nc2c(C)noc2C)C[C@H]1C,2,0,?,31*
O=C(Cc1cccc(NC(=O)C2CCCN(C(=O)C3CC3)C2)c1)Nc1cccc(C(=O)N2CCCCC2)c1 (stereo not drawn),14,0,nt,59*
COc1ccc(NC(=O)Nc2cccc3c2O[C@H](CN(C)Cc2ccncc2)[C@H](C)CN([C@H](C)CO)C3=O)cc1,48,nt,0,16
Nc1nc2nonc2nc1N,-1,1,0,-3
CCC(C(=O)Nc1c(C)cccc1C)n1c(-c2ccc(=O)[nH]c2)nc2ccccc21 (stereo not drawn),0,0,0,33*
CCC(=O)N1CCCCN2[C@H](CO)[C@@H](c3ccc(C#Cc4cccnc4)cc3)[C@H]2C1,-2,0,0,-7
CCc1c(O)nc(SCC(=O)Nc2nc3ccccc3s2)n(-c2ccccc2)c1=O,7,0,0,-2
Cc1ccccc1NS(=O)(=O)c1ccc(S(=O)(=O)N2CCCC2)cc1,-4,0,0,22*
COc1ccc(N2CCN(C(=O)c3cc(=O)c4cc(C)cc(C)c4o3)CC2)cc1,5,nt,0,-1
CN(c1cccc(NC(=O)c2ccc(C(C)(C)C)cc2)c1)S(C)(=O)=O,-8,4,0,21*
COC(=O)c1ccccc1OC(=O)c1cc2ccccc2oc1=O,-3,1,0,5
COc1ccc(-n2cnnc2SCC(=O)Nc2cccnc2Cl)cc1,1,nt,0,-1
C[C@@H]1ON(C)[C@H]2C[C@H]3c4[nH]c5c(-c6cc(Cl)cc(Cl)c6)cccc5c4CCN3C(=O)[C@@H]12,1,5,0,-3
N#C[C@@H]1[C@H](c2ccccc2-c2ccc(F)cc2)[C@H](CO)N1c1ncc(-c2ccccc2)s1,9,0,0,-8
C[C@H](CO)N1C[C@H](C)[C@H](CN(C)Cc2ccccc2)OCc2cn(nn2)CCCC1=O,nt,0,0,nt
CC(=O)N1CCOc2ccc(S(=O)(=O)N3CCC(C(=O)Nc4ccc(C)cc4)CC3)cc21,-8,nt,1,5
CN(CC(O)COc1c(F)cc(Br)cc1F)C1CCCCC1 (stereo not drawn),-6,nt,0,4
COc1ccc(-[n+]2c(C)cc(/C=C3\Sc4ccccc4N3C)cc2C)cc1,1,nt,179*,7
C[C@H](CO)N1C[C@H](C)[C@@H](CN(C)Cc2ccncc2)Oc2c(NC(=O)C3CCOCC3)cccc2C1=O,3,-6,0,-6
CCC(C)c1ccc(NC(=O)NCCN2CCCCC2)cc1 (stereo not drawn),-15,nt,0,30*
Cc1ccc(S(=O)(=O)N(CCC(=O)O)Cc2ccc(Cl)cc2)cc1,1,nt,nt,5
SMILES,S100A4 MyoIIA,E-selectin induc,Xi reactivation,DENV2 CPE rescue
CC(Oc1cc2oc(=O)c3c(c2cc1Cl)CCCC3)C(=O)NCC1CCC(C(=O)O)CC1 (stereo not drawn),0,87*,0,-6
CSCCC(NC(=O)c1ccco1)C(=O)NCC1CCCO1 (stereo not drawn),-1,1,0,67*
CC(C)NC(=O)Nc1ccc2c(c1)C(=O)N([C@H](C)CO)C[C@@H](C)[C@@H](CN(C)C(=O)c1ccccc1)OCCCC[C@H](C)O2,-11,0,0,17
CC[n+]1c(C=C2C=C(C)OC(C)=C2)sc2ccccc21,2,-1,57*,nt
COc1ccc(C#Cc2ccc3c(c2)[C@@H]2[C@@H](CCN2S(=O)(=O)c2cccc(OC)c2)[C@H](CO)N3)cc1,-11,0,0,-8
Cn1c(CNS(=O)(=O)c2ccc(Cl)cc2)cc(=O)n(C)c1=O,8,97*,0,10
Clc1ccccc1-c1cc2nc(NCCCn3ccnc3)ccn2n1,-2,0,0,32*
O=[N+]([O-])c1ccc(C=CC=Cc2ccccc2)cc1,-18,nt,0,-1
CC(=O)c1ccc(NC(=O)CO/N=C(\C)c2cccs2)cc1,nt,nt,0,nt
CCOC(=O)C(C)N1CC(=O)N(c2ccccc2)C1=O (stereo not drawn),-1,nt,0,?
Cc1noc(C)c1S(=O)(=O)Nc1ccc2c(c1)C(=O)N([C@@H](C)CO)C[C@H](C)[C@H](CN(C)Cc1ccc3c(c1)OCO3)O2,3,401*,-1,32*
O=C1N2CCCCC1(c1ccccc1)CCCC2,1,nt,0,40*
CC(=O)c1cc(-c2ccccc2)n(CC(=O)Nc2cc(C)cc(C)c2)c1C,nt,nt,0,nt
CCC1=C(OC(=O)N(CC)CC)N2C(=O)OC(=NCC(=O)OC)[C@]2(Cc2ccccc2)[C@H]2C1=CC[C@H]1C(=O)NC(=O)[C@H]12,1,0,0,23*
CC1CCCC(C)N1S(=O)(=O)c1ccc(NC(=O)CCN2C(=O)C3CC=CCC3C2=O)cc1 (stereo not drawn),-3,nt,0,3
CCC(=O)N1CC2(C1)[C@@H](c1ccc(-c3ccccc3C)cc1)[C@@H](CO)N2C(C)=O,-3,0,0,-6
C[C@@H]1CN([C@H](C)CO)C(=O)c2cc(C#CC3CC3)cnc2O[C@H]1CN(C)C,-7,0,0,3
O=C(C[C@@H]1C[C@H]2c3cc(NC(=O)c4cccnc4)ccc3O[C@H]2[C@@H](CO)O1)NCc1ccc(Oc2ccccc2)cc1,-2,0,0,-5
CCOc1ccc(S(=O)(=O)NCCC(=O)NC(C)CCc2ccccc2)cc1 (stereo not drawn),-1,0,0,-2
C[C@@H]1CCCCO[C@@H](CN(C)C(=O)Nc2cccc3ccccc23)[C@@H](C)CN([C@H](C)CO)C(=O)c2cc(NC(=O)CCC(F)(F)F)ccc2O1,nt,0,0,-6
